# Laboratory results reported in ChEMBL document CHEMBL4382284, “Acrylamide Functional Group Incorporation Improves Drug-like Properties: An Example with EGFR Inhibitors” (ACS Med Chem Lett, 2019).
# How the values were obtained:
# [1] = test system: A549; test: Cytotoxicity against human A549 cells after 72 hrs by MTT assay; assay type: functional, cell-based; settings: A549, 72 h
# [2] = target: Epidermal growth factor receptor (Homo sapiens, UniProt P00533); test: Inhibition of human EGFR using poly[Glu:Tyr] (4:1) as substrate measured after 20 mins in presence of [gamma33P]ATP by filter-binding assay
# Sequence of Epidermal growth factor receptor (P00533 whole entry): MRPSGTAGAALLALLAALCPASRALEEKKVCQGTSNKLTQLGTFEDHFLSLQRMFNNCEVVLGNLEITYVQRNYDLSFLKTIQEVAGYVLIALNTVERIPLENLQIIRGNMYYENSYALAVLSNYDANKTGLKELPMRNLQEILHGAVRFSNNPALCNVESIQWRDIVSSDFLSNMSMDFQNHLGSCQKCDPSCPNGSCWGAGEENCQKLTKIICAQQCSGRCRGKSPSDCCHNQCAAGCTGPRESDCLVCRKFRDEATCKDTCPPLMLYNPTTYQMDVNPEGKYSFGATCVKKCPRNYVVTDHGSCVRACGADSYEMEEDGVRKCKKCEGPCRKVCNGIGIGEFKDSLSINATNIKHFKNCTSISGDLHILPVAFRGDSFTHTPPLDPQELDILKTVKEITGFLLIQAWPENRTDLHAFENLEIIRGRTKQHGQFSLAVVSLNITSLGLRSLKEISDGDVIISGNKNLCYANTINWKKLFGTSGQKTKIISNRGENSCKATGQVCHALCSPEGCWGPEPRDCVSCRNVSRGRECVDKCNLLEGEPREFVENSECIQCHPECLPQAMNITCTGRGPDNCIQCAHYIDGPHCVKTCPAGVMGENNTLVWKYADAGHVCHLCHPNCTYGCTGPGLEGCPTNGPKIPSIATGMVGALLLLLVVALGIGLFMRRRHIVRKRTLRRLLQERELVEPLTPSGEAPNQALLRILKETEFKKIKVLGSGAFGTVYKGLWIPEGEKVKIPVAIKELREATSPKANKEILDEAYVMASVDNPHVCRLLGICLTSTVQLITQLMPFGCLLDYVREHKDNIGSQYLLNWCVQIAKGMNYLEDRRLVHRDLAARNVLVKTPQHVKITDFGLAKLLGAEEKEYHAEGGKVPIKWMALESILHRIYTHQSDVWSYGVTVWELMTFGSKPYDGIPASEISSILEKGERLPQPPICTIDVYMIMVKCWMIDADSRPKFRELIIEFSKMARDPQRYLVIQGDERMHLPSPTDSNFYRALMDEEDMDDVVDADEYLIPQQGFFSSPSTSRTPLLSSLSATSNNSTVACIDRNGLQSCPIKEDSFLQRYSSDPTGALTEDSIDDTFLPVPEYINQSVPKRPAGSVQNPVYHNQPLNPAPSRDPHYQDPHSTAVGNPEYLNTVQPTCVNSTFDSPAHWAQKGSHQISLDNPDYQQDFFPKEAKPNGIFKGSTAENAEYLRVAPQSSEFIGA
# [3] = 1-Octanol-buffer partition coefficient, log D of compound at pH 7.4 after 24 hrs by shake-flask method; assay type: physicochemical; settings: for logD at 24 h: 1-octanol/buffer, pH 7.4
# How it was run: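 Shake-flask partition between 1-octanol and pH 7.4 aqueous solution, mixed at 1/2 (v/v) octanol/aqueous; log D taken at pH 7.4.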
# [4] = Thermodynamic solubility of the compound in pH 7.4 phosphate buffered saline measured after 24 hrs by UV-HPLC analysis; assay type: physicochemical; settings: read-out: Therm_solubility
# [5] = Thermodynamic solubility of the compound in 1-octanol solution measured after 24 hrs by UV-HPLC analysis; assay type: physicochemical; settings: read-out: Therm_solubility
# [6] = GSH reactivity in pH 7.4 phosphate buffer assessed as half life measured every 15 mins by HPLC analysis; assay type: physicochemical; settings: phosphate buffer with GSH
# How it was run: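 Half-life measured on incubation with glutathione at pH 7.4 and 37 °C, compound to glutathione 1/10.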
# [7] = test system: Vero; test: Cytotoxicity against African green monkey Vero cells assessed as reduction in cell viability after 72 hrs by MTT assay; assay type: ADME, cell-based; settings: Chlorocebus sabaeus
# [8] = target: Voltage-gated inwardly rectifying potassium channel KCNH2 (Homo sapiens, UniProt Q12809); test: Inhibition of human ERG
# Sequence of Voltage-gated inwardly rectifying potassium channel KCNH2 (Q12809 whole entry): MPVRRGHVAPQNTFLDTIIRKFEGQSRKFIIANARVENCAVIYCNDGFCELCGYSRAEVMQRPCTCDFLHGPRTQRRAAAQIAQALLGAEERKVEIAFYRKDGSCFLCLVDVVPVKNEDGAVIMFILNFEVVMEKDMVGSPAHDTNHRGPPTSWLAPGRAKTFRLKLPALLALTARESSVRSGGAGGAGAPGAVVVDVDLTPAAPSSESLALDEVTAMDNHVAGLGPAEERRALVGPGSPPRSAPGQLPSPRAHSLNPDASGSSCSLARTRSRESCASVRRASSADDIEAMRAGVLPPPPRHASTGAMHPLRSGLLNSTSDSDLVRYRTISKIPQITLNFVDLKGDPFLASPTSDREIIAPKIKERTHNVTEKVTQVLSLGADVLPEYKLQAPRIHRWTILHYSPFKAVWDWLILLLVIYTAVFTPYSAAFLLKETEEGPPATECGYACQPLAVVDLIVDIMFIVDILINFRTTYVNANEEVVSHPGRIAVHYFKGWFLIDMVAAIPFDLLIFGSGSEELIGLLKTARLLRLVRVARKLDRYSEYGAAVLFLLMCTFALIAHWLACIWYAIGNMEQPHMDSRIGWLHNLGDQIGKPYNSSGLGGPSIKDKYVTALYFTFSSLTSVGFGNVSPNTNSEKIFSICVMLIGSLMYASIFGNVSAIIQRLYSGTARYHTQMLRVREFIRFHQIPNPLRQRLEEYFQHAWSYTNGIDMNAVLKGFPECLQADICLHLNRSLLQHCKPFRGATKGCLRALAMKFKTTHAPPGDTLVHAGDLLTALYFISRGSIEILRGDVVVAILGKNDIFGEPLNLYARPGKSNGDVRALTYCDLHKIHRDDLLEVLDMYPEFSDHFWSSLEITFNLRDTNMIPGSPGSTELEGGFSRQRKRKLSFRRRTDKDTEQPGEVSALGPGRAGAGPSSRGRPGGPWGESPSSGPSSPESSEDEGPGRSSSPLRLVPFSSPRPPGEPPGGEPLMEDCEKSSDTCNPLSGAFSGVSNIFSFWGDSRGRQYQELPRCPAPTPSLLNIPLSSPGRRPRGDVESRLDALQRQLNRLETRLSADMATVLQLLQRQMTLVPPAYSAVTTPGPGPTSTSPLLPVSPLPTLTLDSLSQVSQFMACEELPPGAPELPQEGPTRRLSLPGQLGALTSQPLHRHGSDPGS
# [9] = Cytotoxicity against human FHS cells assessed as reduction in cell viability after 72 hrs by MTT assay
Compound,IC50 [1] [nM],IC50 [2] [nM],solubility thermodynamic at 24 h [4] [µM],solubility thermodynamic at 24 h [5] [µM],also measured
COc1cc2ncnc(Nc3cccc(Cl)c3F)c2cc1OCCCN1CCOCC1,7510,,,,
C=CC(=O)N(c1cc(F)c(F)cc1F)c1ncnc2cc(OC)c(OCCCN3CCOCC3)cc12,,500,,,
C=CC(=O)N(c1cccc(Cl)c1F)c1ncnc2cc(OC)c(OCCCN3CCOCC3)cc12,450,52.6,1200,5600,logD at 24 h [3]: 2.64; half-life [6]: 49 min
C=CC(=O)N(c1cccc(C(F)(F)F)c1)c1ncnc2cc(OC)c(OCCCN3CCOCC3)cc12,,844,,,
COc1cc2ncnc(Nc3ccc(Cl)c(Cl)c3)c2cc1OCCCN1CCOCC1,24700,1,,4570,
C=CC(=O)N(c1ccc(F)c(C)c1)c1ncnc2cc(OC)c(OCCCN3CCOCC3)cc12,,499,,,
C=CC(=O)N(c1ccc(F)c(Cl)c1)c1ncnc2cc(OC)c(OCCCN3CCOCC3)cc12,150,65.2,1650,4540 to 4940,logD at 24 h [3]: 2.01; IC50 [7]: > 10000 nM; IC50 [8]: > 10000 nM; inhibition (INH) ([8]; human): 20%; IC50 [9]: > 10000 nM; half-life [6]: 85.1 min
C=CC(=O)N(c1cccc(Cl)c1F)c1ncnc2cc(OC)c(OC(=O)N3CCN(C)C[C@H]3C)cc12,6100,,30,5020,logD at 24 h [3]: 2.46; half-life [6]: 27.5 min
C=CC(=O)N(c1ccc(Cl)c(Cl)c1)c1ncnc2cc(OC)c(OCCCN3CCOCC3)cc12,5720,31.7,630,4470,logD at 24 h [3]: 3.57; half-life [6]: 17 min
C=CC(=O)N(c1ccc(Cl)cc1F)c1ncnc2cc(OC)c(OCCCN3CCOCC3)cc12,,234,,,
C=CC(=O)N(c1cc(Cl)ccc1F)c1ncnc2cc(OC)c(OCCCN3CCOCC3)cc12,,133,,,
C=CC(=O)N(c1ccc(F)c(F)c1)c1ncnc2cc(OC)c(OCCCN3CCOCC3)cc12,,368,,,
C=CC(=O)N(c1ccc(F)c(C(F)(F)F)c1)c1ncnc2cc(OC)c(OCCCN3CCOCC3)cc12,,> 1000,,,
C=CC(=O)N(c1ccc(F)cc1F)c1ncnc2cc(OC)c(OCCCN3CCOCC3)cc12,,302,,,
C=CC(=O)N(c1ccc(OC)cc1F)c1ncnc2cc(OC)c(OCCCN3CCOCC3)cc12,,> 1000,,,
COc1cc2ncnc(Nc3cccc(Cl)c3F)c2cc1OC(=O)N1CCN(C)C[C@H]1C [AZD-3759],28700,,20,4540,logD at 24 h [3]: 2.84
COc1cc2ncnc(Nc3ccc(F)c(Cl)c3)c2cc1OCCCN1CCOCC1 [GEFITINIB],,,< 10,1400,"logD ([3]; octanol/water, pH 7.4, 24 h): 2.41"
